Drawing on PubChem BioAssay AID624431 (The Scripps Research Institute Molecular Screening Center, 2012), this text covers inhibition for six compounds.

Some of the results follow. Values without a mark were called inactive. The source made the active and inactive calls.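 The calls were made as follows: active = mean inhibition over triplicates exceeds the hit threshold derived for the earlier primary screening run (cut at about 25% in these data); inactive = the rest.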

This test has as its target Arf-GAP with SH3 domain, ANK repeat and PH domain-containing protein 1 (Homo sapiens) (UniProt Q9ULH1). Description: ASAP1 GAP activity inhibitors, confirmation, biochemical, fluorescence polarization, human, triplicate (AID 624431). The following applies: ASAP1-stimulated Arf1 GTPase, GDP fluorescence polarization; at 16.5 µM; stronger effect = higher value. The method in brief: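 Medium: HEPES-based assay buffer at pH 7.5; System: purified ASAP1 fragment 325-724; Reagent: Arf1 Δ17-GTP substrate; Read-out basis: % inhibition vs no-ASAP1 controls; Times: 20-min ASAP1–compound and 120-min Arf1-GTP steps at 25 °C, 60-min tracer; Detection: FP readout via GDP Alexa 633 tracer displacement from antibody.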

Chain of Arf-GAP with SH3 domain, ANK repeat and PH domain-containing protein 1 (Homo sapiens) (Q9ULH1 325-724 limits assumed): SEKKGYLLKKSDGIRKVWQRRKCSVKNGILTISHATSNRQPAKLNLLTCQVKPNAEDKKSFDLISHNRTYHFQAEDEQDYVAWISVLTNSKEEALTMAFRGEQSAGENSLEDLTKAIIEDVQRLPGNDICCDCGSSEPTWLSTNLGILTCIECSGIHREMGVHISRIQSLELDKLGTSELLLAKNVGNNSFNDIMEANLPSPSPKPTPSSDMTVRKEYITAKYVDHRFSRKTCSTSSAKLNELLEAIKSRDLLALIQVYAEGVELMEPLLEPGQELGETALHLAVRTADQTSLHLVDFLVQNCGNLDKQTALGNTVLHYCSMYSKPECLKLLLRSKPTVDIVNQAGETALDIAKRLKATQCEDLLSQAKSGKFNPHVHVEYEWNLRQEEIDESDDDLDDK

Usually inhibition stands for the change of the read-out against control, counted positive when it falls. Regarding `CC(=O)N(C1=C(Cl)C(=O)c2ccccc2C1=O)c1ccc(C(=O)O)cc1`, the inhibition is 22.3%.
Then `C=CCNc1nc(N)c(C(=C(C#N)C#N)c2ccccc2)s1`, with 13.1%.
Next, `c1ccc(-c2cc(-c3nnc4sc(-c5ccccn5)nn34)[nH]n2)cc1`: 33% (active).
In the case of `N#Cc1cc([N+](=O)[O-])ccc1Oc1cccc(/C=N/NC(=O)c2ccc(Cl)cc2)c1`, the inhibition was 31.5% (active).
For `CC(=O)Nc1cc(-c2ccc(N3CCN(C)CC3)cc2)cn2c(-c3cccc(C(=O)N(C)C)c3)cnc12`, the inhibition is 69.3% (active).
With `Cc1ccc2nc(SCC(=O)N3CC(C)OC(C)C3)nc(=O)n2c1` (stereo unspecified), the inhibition was 54.1% (active).
